Holding throughout (format): functional
What all share (settings): variant bovis BCG

Assay [1] has as its system Mycobacterium tuberculosis. Kind of assay: Antimycobacterial activity against Mycobacterium bovis BCG at 100 ug/mL by microplate Alamar blue assay. The procedure, abridged:
(§1)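 MABA with M. bovis BCG, M. tuberculosis H37Ra or M. avium ATCC 25291. DMSO stocks (10 mg/mL) diluted in 7H9GC; final inoculum 2.5 × 10⁵ CFU/mL. Incubated 6 days, then alamar blue plus Tween 80 added and read by fluorescence after about 24 h. […]. Tested in triplicate at 100, 50, 10 and 1 µg/mL; two experiments, mean reported.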

Assay [2] relates to Mycobacterium tuberculosis. Kind of assay: Antimycobacterial activity against Mycobacterium bovis BCG by microplate Alamar blue assay. The procedure, abridged:
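Same alamar blue microplate setup (7H9GC, 2.5 × 10⁵ CFU/mL, 6 days, then dye read after about 24 h), using 2-fold compound dilutions. MIC90 is the lowest concentration giving about 90% inhibition relative to bacteria-only wells after background subtraction. Visual MIC is the lowest concentration preventing the blue-to-pink change.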

Assay [3] deals with Mycobacterium tuberculosis. Kind of assay: Antimycobacterial activity against Mycobacterium bovis BCG at 10 ug/mL by microplate Alamar blue assay. The procedure, abridged: as §1
Assay [4] has as its system Mycobacterium tuberculosis. Kind of assay: Antimycobacterial activity against Mycobacterium bovis BCG at 1ug/mL by microplate Alamar blue assay. The procedure, abridged: as §1
The subject of assay [5] is Mycobacterium tuberculosis. The experiment in a line: Antimycobacterial activity against Mycobacterium bovis BCG at 50 ug/mL by microplate Alamar blue assay. The procedure, abridged: as §1

≈ marks a conversion by molar mass, not a printed value.

In turn, `O=c1[nH]c(=O)n([C@@H]2O[C@H](CO)[C@@H](O)[C@@H]2O)cc1C(O)C(Br)Br` (some centres not stated) yielded an inhibition at 100 µg/mL in assay [1] of 0%.
The compound `O=c1[nH]c(=O)n([C@@H]2O[C@H](CO)[C@@H](O)[C@@H]2O)cc1Br` yielded an inhibition at 100 µg/mL in assay [1] of 0%.
Still for that read-out and setting: next, `Cc1cn([C@@H]2O[C@H](CO)[C@@H](O)[C@@H]2O)c(=O)[nH]c1=S`: 0%.
Turning to `CCCCCCCCCCC#Cc1cn([C@@H]2O[C@H](CO)[C@@H](O)[C@H]2F)c(=O)[nH]c1=O`, in assay [1], the inhibition at 100 µg/mL was found to be 100%. The same compound yielded an MIC90 in assay [2] of 1 µg/mL (≈ 2.44 µM). In assay [3], this compound registered an inhibition at 10 µg/mL of 100%. In assay [4], this compound displayed an inhibition at 1 µg/mL of 70%. The inhibition at 50 µg/mL in assay [5] was found to be 100%.
The compound `CCCCCCCCCCCC#Cc1cn([C@@H]2O[C@H](CO)[C@@H](O)[C@H]2F)c(=O)[nH]c1=O` returned an inhibition at 100 µg/mL in assay [1] of 100%. This compound also gave an MIC90 in assay [2] of 1 µg/mL (≈ 2.36 µM). The compound also registered an inhibition at 10 µg/mL in assay [3] of 100%. Also, the inhibition at 1 µg/mL in assay [4] turned out to be 90%. In assay [5], the inhibition at 50 µg/mL is 100%.
With `CCCCCCCCCCCCC#Cc1cn([C@@H]2O[C@H](CO)[C@@H](O)[C@@H]2O)c(=O)[nH]c1=O`, in assay [1], at 100 µg/mL the inhibition was 100%. Besides, the MIC90 in assay [2] was found to be 10 µg/mL (≈ 22.9 µM). This compound registered an inhibition at 10 µg/mL in assay [3] of 50%. The compound further showed an inhibition at 50 µg/mL in assay [5] of 100%.
As to `CCCCCCCCCCCCC#Cc1cn([C@@H]2O[C@H](CO)[C@@H](O)[C@H]2F)c(=O)[nH]c1=O`, the inhibition at 100 µg/mL in assay [1] amounted to 100%. In addition, the MIC90 in assay [2] was 10 µg/mL (≈ 22.8 µM). Besides, the inhibition at 10 µg/mL in assay [3] amounted to 50%. Besides, the inhibition at 50 µg/mL in assay [5] was found to be 100%.
Turning to `CCCc1ccc(C#Cc2cn([C@@H]3O[C@H](CO)[C@@H](O)[C@@H]3O)c(=O)[nH]c2=O)cc1`, in assay [1], testing at 100 µg/mL gave an inhibition of 100%. Further, the MIC90 in assay [2] stood at 100 µg/mL (≈ 259 µM). The compound further gave an inhibition at 50 µg/mL in assay [5] of 50%.
Regarding `CCOC(=O)/C=C/c1cn([C@@H]2O[C@H](CO)[C@@H](O)[C@H]2F)c(=O)[nH]c1=O`, at 100 µg/mL the inhibition in assay [1] was 0%.
Still for that read-out and setting: under `CCOC(=O)C(Cl)C(O)c1cn([C@@H]2O[C@H](CO)[C@@H](O)[C@H]2F)c(=O)[nH]c1=O` (some centres not stated) stands 0%; under `CCOC(=O)C(Br)C(O)c1cn([C@@H]2O[C@H](CO)[C@@H](O)[C@H]2F)c(=O)[nH]c1=O` (some centres not stated), 0%.
`O=c1[nH]c(=O)n([C@@H]2O[C@H](CO)[C@@H](O)[C@H]2F)cc1Br` yielded an inhibition at 100 µg/mL in assay [1] of 0%.
`O=C(O)/C=C/c1cn([C@@H]2O[C@H](CO)[C@@H](O)[C@@H]2O)c(=O)[nH]c1=O` had an inhibition at 100 µg/mL in assay [1] of 0%.
`COC(CI)c1cn([C@@H]2O[C@H](CO)[C@@H](O)[C@@H]2O)c(=O)[nH]c1=O` (some centres not stated) had an inhibition at 100 µg/mL in assay [1] of 0%.
In assay [1], `CCCCCC#Cc1cn([C@@H]2O[C@H](CO)[C@@H](O)[C@@H]2O)c(=O)[nH]c1=O` showed an inhibition at 100 µg/mL of 25%.
Consider `CCCCCCCCC#Cc1cn([C@@H]2O[C@H](CO)[C@@H](O)[C@@H]2O)c(=O)[nH]c1=O`, for which the inhibition at 100 µg/mL in assay [1] is 100%. The compound further returned an MIC90 in assay [2] of 100 µg/mL (≈ 263 µM). Moreover, 10 µg/mL produced 30% inhibition in assay [3]. This compound returned an inhibition at 50 µg/mL in assay [5] of 50%.
In assay [1], `CCCCCCCCCCC#Cc1cn([C@@H]2O[C@H](CO)[C@@H](O)[C@@H]2O)c(=O)[nH]c1=O` registered an inhibition at 100 µg/mL of 100%. In assay [2], this compound registered an MIC90 of 1 µg/mL (≈ 2.45 µM). In addition, the inhibition at 10 µg/mL in assay [3] turned out to be 100%. 1 µg/mL produced 75% inhibition in assay [4]. This compound also returned an inhibition at 50 µg/mL in assay [5] of 100%.
`CCCCCCCCCCCC#Cc1cn([C@@H]2O[C@H](CO)[C@@H](O)[C@@H]2O)c(=O)[nH]c1=O` gave an inhibition at 100 µg/mL in assay [1] of 100%. The same compound displayed an MIC90 in assay [2] of 10 µg/mL (≈ 23.7 µM). Also, the inhibition at 10 µg/mL in assay [3] is 50%. The compound further registered an inhibition at 50 µg/mL in assay [5] of 100%.
`O=c1[nH]c(=O)n([C@@H]2O[C@H](CO)[C@@H](O)[C@H]2F)cc1Cl` gave an inhibition at 100 µg/mL in assay [1] of 50%. Besides, in assay [5], testing at 50 µg/mL gave an inhibition of 50%.
`Cc1cn([C@@H]2O[C@H](CO)[C@@H](O)[C@H]2F)c(=O)[nH]c1=S`: in assay [1], the inhibition at 100 µg/mL turned out to be 25%.
Compound `O=c1[nH]c(=O)n([C@@H]2O[C@H](CO)[C@@H](O)[C@@H]2O)cc1C(O)C(Cl)Cl` (some centres not stated) yielded an inhibition at 100 µg/mL in assay [1] of 0%.
In assay [1], `O=c1[nH]c(=O)n([C@@H]2O[C@H](CO)[C@@H](O)[C@@H]2O)cc1C(O)CI` (some centres not stated) displayed an inhibition at 100 µg/mL of 0%.
On the same count and under the same terms, next, `O=C(O)C(I)C(O)c1cn([C@@H]2O[C@H](CO)[C@@H](O)[C@H]2F)c(=O)[nH]c1=O` (some centres not stated): 0%; `O=c1[nH]c(=O)n([C@@H]2O[C@H](CO)[C@@H](O)[C@@H]2O)cc1Cl`: 0%; `O=c1[nH]c(=S)ccn1[C@@H]1O[C@H](CO)[C@@H](O)[C@@H]1O`: 0%.
For `CCCCCC#Cc1cn([C@@H]2O[C@H](CO)[C@@H](O)[C@H]2F)c(=O)[nH]c1=O`, in assay [1], testing at 100 µg/mL gave an inhibition of 50%.
In assay [1], `O=c1[nH]c(=S)ccn1[C@@H]1O[C@H](CO)[C@@H](O)[C@H]1F` displayed an inhibition at 100 µg/mL of 25%.
Consider `CCOC(=O)/C=C/c1cn([C@@H]2O[C@H](CO)[C@@H](O)[C@@H]2O)c(=O)[nH]c1=O`, for which at 100 µg/mL the inhibition in assay [1] was 0%.
For `CCCCCCCCC#Cc1cn([C@@H]2O[C@H](CO)[C@@H](O)[C@H]2F)c(=O)[nH]c1=O`, at 100 µg/mL the inhibition in assay [1] was 100%. This compound also returned an MIC90 in assay [2] of 50 µg/mL (≈ 131 µM). The inhibition at 10 µg/mL in assay [3] was found to be 50%. Moreover, in assay [4], 1 µg/mL produced 30% inhibition. Further, testing at 50 µg/mL in assay [5] gave an inhibition of 75%.
The compound `O=C(O)/C=C/c1cn([C@@H]2O[C@H](CO)[C@@H](O)[C@H]2F)c(=O)[nH]c1=O` came in with an inhibition at 100 µg/mL in assay [1] of 0%.
In turn, `CO[C@H]1/C=C/O[C@@]2(C)Oc3c(C)c(O)c4c(O)c(c(/C=N/N5CCN(C)CC5)c(O)c4c3C2=O)NC(=O)/C(C)=C\C=C\[C@H](C)[C@H](O)[C@@H](C)[C@@H](O)[C@@H](C)[C@H](OC(C)=O)[C@@H]1C` [RIFAMPIN] gave an MIC90 in assay [2] of 0.5 µg/mL (≈ 0.608 µM).

The record behind these values is ChEMBL document CHEMBL1146217, “Growth inhibition of Mycobacterium bovis, Mycobacterium tuberculosis and Mycobacterium avium in vitro: effect of 1-beta-D-2'-arabinofuranosyl and 1-(2'-deoxy-2'-fluoro-beta-D-2'-ribofuranosyl) pyrimidine nucleoside analogs” (J Med Chem, 2007).
